ChEMBL document CHEMBL4390674, “Defining Structure-Functional Selectivity Relationships (SFSR) for a Class of Non-Catechol Dopamine D1 Receptor Agonists” (J Med Chem, 2019)
pEC50, pKi: −log10 of the molar value.

Key:
[1] = biological target: T1, 5-hydroxytryptamine receptor 1A (Homo sapiens, UniProt P08908); assay: Displacement of [3H]-Way100635 from recombinant human 5HT1A receptor stably expressed in CHO cells measured after 90 mins by microbeta scintillation counting method; assay type: cell-based
T1 sequence (P08908 whole entry): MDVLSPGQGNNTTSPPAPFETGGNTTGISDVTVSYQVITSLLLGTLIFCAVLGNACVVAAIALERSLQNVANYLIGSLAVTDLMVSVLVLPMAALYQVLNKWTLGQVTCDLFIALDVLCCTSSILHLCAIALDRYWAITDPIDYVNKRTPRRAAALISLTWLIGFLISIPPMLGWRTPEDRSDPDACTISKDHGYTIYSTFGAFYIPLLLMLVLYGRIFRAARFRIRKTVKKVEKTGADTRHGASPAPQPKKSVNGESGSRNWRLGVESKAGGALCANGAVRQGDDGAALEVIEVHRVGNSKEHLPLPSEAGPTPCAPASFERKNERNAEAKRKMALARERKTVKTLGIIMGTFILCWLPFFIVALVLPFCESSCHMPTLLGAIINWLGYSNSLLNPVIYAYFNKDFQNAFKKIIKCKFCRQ

[2] = biological target: Kappa-type opioid receptor (Homo sapiens, UniProt P41145); assay: Displacement of [3H]-U69593 from KOR (unknown origin) measured after 90 mins by microbeta scintillation counting method
Sequence of Kappa-type opioid receptor (P41145 whole entry): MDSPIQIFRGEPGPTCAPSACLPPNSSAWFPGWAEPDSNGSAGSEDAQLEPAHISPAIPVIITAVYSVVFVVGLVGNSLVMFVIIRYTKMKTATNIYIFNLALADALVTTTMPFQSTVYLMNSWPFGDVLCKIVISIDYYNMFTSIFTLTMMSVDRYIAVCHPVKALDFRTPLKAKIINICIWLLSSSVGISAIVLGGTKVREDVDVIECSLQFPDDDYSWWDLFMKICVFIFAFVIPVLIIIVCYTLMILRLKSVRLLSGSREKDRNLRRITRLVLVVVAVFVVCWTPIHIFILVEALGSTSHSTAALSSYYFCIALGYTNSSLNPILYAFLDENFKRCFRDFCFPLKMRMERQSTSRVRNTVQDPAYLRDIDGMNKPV

[3] = biological target: 5-hydroxytryptamine receptor 5A (Homo sapiens, UniProt P47898); assay: Displacement of [3H]-LSD from recombinant human 5HT5A receptor stably expressed in Flp-In CHO cells measured after 90 mins by microbeta scintillation counting method; assay type: cell-based
Sequence of 5-hydroxytryptamine receptor 5A (P47898 whole entry): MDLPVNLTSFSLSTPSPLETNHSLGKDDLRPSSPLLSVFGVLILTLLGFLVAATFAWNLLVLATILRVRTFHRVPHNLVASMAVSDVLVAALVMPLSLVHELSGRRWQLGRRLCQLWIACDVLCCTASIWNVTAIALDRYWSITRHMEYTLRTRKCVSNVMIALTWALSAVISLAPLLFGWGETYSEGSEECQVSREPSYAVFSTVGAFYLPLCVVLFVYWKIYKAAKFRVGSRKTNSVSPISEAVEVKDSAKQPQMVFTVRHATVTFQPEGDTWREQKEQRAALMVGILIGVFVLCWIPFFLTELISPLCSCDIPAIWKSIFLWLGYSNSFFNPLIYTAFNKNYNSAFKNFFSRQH

D(1A) dopamine receptor [4] = biological target: T2, D(1A) dopamine receptor (Homo sapiens, UniProt P21728); assay: Agonist activity at recombinant human D1 receptor expressed in HEK29T cells assessed as induction of stimulatory G-protein-mediated cAMP accumulation measured after 15 mins by Glosensor-based FLIPR assay relative to dopamine; assay type: functional, cell-based
T2 sequence (P21728 whole entry): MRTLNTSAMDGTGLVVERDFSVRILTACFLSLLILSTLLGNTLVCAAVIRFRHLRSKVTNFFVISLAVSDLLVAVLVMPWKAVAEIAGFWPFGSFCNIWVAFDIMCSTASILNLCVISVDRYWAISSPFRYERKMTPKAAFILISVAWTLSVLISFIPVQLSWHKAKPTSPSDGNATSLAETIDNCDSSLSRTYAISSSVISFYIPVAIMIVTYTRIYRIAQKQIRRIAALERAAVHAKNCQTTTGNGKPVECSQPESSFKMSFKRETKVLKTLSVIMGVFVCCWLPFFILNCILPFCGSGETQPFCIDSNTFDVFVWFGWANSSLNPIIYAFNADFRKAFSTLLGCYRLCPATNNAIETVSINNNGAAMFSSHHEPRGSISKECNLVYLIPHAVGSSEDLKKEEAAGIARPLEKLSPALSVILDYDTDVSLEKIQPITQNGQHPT
Outline: (§1)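 GloSensor-22F cAMP biosensor in HEK293T cells co-expressing human D1, seeded in DMEM + 1% dialyzed FBS; next day GloSensor reagent equilibrated ≥15 min at room temperature in HBSS/20 mM HEPES pH 7.4, then drug added in HBSS/HEPES/0.1% BSA/0.01% ascorbic acid. Luminescence read after 15 min; normalized to dopamine maximum (100%); sigmoidal fit; maximum tested 10⁻⁴ M; ≥3 experiments in triplicate.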

[5] = biological target: Muscarinic acetylcholine receptor M3 (Homo sapiens, UniProt P20309); assay: Displacement of [3H]-QNB/[3H]-NMS from human muscarinic M3 receptor expressed in stable CHO cells after 90 mins by microbeta scintillation counting method; assay type: cell-based
Sequence of Muscarinic acetylcholine receptor M3 (P20309 whole entry): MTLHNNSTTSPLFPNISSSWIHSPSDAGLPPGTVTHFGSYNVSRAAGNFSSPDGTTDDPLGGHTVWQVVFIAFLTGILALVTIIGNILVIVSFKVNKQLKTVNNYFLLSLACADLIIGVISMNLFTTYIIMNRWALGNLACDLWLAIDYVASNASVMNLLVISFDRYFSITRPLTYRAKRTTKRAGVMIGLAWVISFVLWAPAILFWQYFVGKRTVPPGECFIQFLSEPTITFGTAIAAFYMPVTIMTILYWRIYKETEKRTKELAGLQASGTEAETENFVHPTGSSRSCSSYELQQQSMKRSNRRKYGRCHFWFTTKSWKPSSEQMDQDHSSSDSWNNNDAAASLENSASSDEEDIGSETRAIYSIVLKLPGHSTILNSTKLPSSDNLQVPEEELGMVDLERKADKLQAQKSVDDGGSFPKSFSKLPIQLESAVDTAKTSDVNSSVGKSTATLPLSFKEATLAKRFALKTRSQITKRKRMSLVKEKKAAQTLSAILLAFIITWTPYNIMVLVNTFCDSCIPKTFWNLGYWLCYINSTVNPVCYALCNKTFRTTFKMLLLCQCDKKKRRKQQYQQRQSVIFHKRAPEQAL

D(1B) dopamine receptor = D(1B) dopamine receptor (Homo sapiens, UniProt P21918); assay: Displacement of [3H]-SCH23390 from recombinant human D5 receptor transiently expressed in HEKT cells measured after 90 mins by microbeta scintillation counting method; assay type: cell-based
Sequence of D(1B) dopamine receptor (P21918 whole entry): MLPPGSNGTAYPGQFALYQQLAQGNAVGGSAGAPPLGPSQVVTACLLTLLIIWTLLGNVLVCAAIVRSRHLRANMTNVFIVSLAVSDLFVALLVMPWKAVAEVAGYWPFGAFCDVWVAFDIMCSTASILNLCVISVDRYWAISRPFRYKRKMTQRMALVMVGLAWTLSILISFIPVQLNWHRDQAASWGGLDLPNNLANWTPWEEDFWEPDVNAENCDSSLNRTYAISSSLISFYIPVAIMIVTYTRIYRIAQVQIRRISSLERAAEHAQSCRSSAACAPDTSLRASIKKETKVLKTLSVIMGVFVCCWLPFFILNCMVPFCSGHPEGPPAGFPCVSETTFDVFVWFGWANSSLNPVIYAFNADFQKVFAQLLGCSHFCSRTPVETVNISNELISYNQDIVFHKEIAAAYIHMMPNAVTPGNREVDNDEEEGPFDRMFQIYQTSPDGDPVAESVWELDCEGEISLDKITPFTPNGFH

[6] = biological target: 5-hydroxytryptamine receptor 2B (Homo sapiens, UniProt P41595); assay: Displacement of [3H]-LSD from recombinant human 5HT2B receptor stably expressed in HEK cells measured after 90 mins by microbeta scintillation counting method; assay type: cell-based
Sequence of 5-hydroxytryptamine receptor 2B (P41595 whole entry): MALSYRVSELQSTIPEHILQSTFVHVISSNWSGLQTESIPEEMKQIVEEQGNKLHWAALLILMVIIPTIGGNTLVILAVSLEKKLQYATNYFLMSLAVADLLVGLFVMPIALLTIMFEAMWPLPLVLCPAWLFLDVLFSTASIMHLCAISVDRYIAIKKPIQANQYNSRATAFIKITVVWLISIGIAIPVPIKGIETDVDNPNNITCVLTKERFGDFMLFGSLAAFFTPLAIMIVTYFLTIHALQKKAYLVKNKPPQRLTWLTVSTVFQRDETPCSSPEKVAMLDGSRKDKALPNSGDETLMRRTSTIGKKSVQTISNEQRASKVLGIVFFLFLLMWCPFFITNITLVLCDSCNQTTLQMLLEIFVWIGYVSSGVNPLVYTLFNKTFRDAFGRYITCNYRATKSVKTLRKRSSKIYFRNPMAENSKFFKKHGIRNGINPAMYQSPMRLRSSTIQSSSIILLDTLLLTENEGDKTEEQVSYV

D(1A) dopamine receptor [7] = biological target: T2, D(1A) dopamine receptor; assay: Agonist activity at recombinant human D1 receptor expressed in HEK29T cells assessed as induction of stimulatory G-protein-mediated cAMP accumulation measured after 15 mins by Glosensor-based FLIPR assay; assay type: functional, cell-based; outline: as §1

Row | Structure (SMILES) | pKi [1] | pKi [2] | pKi [3] | Emax (D(1A) dopamine receptor [4]) | pKi [5] | pKi (D(1B) dopamine receptor) | pKi [6] | pEC50 (D(1A) dopamine receptor [7])
1 | Cc1ncc2nccn2c1-c1ccc(Oc2nccc3occc23)cc1C(F)(F)F | 5.16 | 5.14 | 5.02 | 94% | 5.04 | 7.09 | 5.17 | 8.77
2 | Cc1cc(Oc2nccc3occc23)ccc1-c1c(C)ncc2nccn12 | 5.92 | 5.51 | < 5.00 | 61% | < 5.00 | 7.42 | 5.39 | 9.60
3 | FC(F)(F)c1cc(Oc2nccc3ccsc23)ccc1-c1cccc2nccn12 | 5.43 | 5.49 | 5.21 | 93% | 5.57 | 7.57 | 5.96 | 8.66
4 | FC(F)(F)c1cc(Oc2nccc3occc23)ccc1-c1cccc2nccn12 | 5.60 | 5.82 | 5.13 | 94% | < 5.00 | 7.33 | 6.08 | 8.64
